Data set [1] is described as follows: Chemical stability assessed as half life of degradation. Format: physicochemical. A digest of the protocol: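 Z-isomer formed by long-wavelength UV irradiation, then its thermal reisomerization to the E-form followed. First-order rate constant (h⁻¹) and Z-isomer half-life (h) derived.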
In data set [2] the target is T1, Membrane-bound transcription factor site-1 protease (Homo sapiens, UniProt Q14703).
T1 sequence (Q14703 whole entry): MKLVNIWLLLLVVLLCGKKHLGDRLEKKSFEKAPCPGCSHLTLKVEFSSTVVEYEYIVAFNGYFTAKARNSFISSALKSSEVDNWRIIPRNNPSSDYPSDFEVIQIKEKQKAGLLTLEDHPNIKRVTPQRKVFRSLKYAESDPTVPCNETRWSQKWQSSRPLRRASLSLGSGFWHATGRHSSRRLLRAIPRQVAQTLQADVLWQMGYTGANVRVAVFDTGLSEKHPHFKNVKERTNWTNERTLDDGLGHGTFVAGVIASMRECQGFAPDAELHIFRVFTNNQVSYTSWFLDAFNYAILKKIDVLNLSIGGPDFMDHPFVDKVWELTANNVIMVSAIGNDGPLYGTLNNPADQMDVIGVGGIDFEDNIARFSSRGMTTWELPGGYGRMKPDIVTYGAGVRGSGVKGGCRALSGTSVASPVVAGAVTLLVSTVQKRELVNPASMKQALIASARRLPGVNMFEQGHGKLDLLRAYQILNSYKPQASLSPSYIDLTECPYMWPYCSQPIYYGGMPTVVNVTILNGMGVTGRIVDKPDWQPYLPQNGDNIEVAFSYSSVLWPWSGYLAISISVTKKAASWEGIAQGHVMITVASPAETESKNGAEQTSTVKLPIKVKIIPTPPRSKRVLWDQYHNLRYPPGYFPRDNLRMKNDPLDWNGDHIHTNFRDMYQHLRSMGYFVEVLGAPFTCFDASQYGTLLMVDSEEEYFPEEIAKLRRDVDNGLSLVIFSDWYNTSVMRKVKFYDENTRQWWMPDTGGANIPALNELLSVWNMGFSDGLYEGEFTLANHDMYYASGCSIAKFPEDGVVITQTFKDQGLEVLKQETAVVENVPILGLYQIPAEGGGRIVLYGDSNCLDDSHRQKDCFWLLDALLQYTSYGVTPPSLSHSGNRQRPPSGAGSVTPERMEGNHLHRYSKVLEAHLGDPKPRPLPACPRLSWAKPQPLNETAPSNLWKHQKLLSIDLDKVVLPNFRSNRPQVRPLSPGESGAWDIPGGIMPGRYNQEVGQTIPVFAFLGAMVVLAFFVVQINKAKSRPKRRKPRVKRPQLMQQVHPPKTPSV
The experiment in a line: Inhibition of human recombinant soluble Kexin isozyme 1. A digest of the protocol:
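Recombinant soluble human SKI-1 (activity normalized to 10 pmol Abz-peptide released per µL per h, 37 °C). Only the E-form was tested, at varying concentrations, with quenched fluorogenic Abz-Q-GPC251–263-Tyx substrate in Tris/Mes/2 mM CaCl2 buffer at 37 °C. RFU (ex 320/em 420 nm) were read from 0–6 h and converted to cleavage rates. Ki came from Dixon plots at 0.1, 0.05 and 0.025 mM substrate.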

In general, half-life refers to the time in which the quantity being followed falls by half. By Ki is commonly meant a measure of affinity in units of concentration, obtained from inhibition or displacement. On to `CC(C)[C@H](NC(=O)COc1ccccc1/N=N/c1ccccc1OCC(=O)N[C@H](C(=O)OCc1ccccc1)C(C)C)C(=O)OCc1ccccc1`, for which the half-life in data set [1] is 31.5 h. In addition, the Ki in data set [2] is 125 µM.

For `O=C(COc1ccccc1/N=N/c1ccccc1OCC(=O)N[C@@H](Cc1ccccc1)C(=O)OCc1ccccc1)N[C@@H](Cc1ccccc1)C(=O)OCc1ccccc1`, in data set [1], the half-life was 69.3 h. Moreover, the Ki in data set [2] turned out to be 11.8 µM.

Regarding `O=C(COc1ccccc1/N=N/c1ccccc1OCC(=O)NCC(=O)OCc1ccccc1)NCC(=O)OCc1ccccc1`, the half-life in data set [1] was 77 h.

In the case of `O=C(COc1ccccc1/N=N/c1ccccc1OCC(=O)N[C@@H](Cc1ccccc1)C(=O)O)N[C@@H](Cc1ccccc1)C(=O)O`, the Ki in data set [2] turned out to be 225 µM.

For the compound `O=C(COc1ccccc1/N=N/c1ccccc1OCC(=O)N[C@@H](Cc1ccccc1)C(=O)N[C@@H](Cc1ccccc1)C(=O)O)N[C@@H](Cc1ccccc1)C(=O)N[C@@H](Cc1ccccc1)C(=O)O`, in data set [2], the Ki is 140 µM.

For `O=C(O)CNC(=O)COc1ccccc1/N=N/c1ccccc1OCC(=O)NCC(=O)O`, the Ki in data set [2] worked out at 265 µM.

For `CC(C)[C@H](NC(=O)COc1ccccc1/N=N/c1ccccc1OCC(=O)N[C@H](C(=O)O)C(C)C)C(=O)O`, in data set [2], the Ki is 75 µM.

On to `O=C(COc1ccccc1/N=N/c1ccccc1OCC(=O)N[C@@H](Cc1ccccc1)C(=O)N[C@@H](Cc1ccccc1)C(=O)OCc1ccccc1)N[C@@H](Cc1ccccc1)C(=O)N[C@@H](Cc1ccccc1)C(=O)OCc1ccccc1`, for which the half-life in data set [1] is 28.9 h.
